Laboratory results taken from ChEMBL document CHEMBL2040809, “Synthesis and biological activity evaluation of cytidine-5'-deoxy-5-fluoro-N-[(alkoxy/aryloxy)] carbonyl-cyclic 2',3'-carbonates” (Eur J Med Chem, 2012).
Converted amounts (≈) assume the structure as drawn.

tested on: Salmonella typhimurium; assay: Mutagenic activity in Salmonella typhimurium TA102 at 0.312 to 5 mg/plate measured after incubation of upside down for 48 hrs in presence of liver S9 mixture; assay type: toxicity, organism-based; conditions: salmonella enterica subsp. enterica serovar typhimurium, s9, 48 h
In short: (§1)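 Plate incorporation trial (Trial I) with histidine-dependent auxotrophs. Revertant colonies are counted against the concurrent vehicle control. Each dose and each control, including negative, vehicle and positive reference mutagens, run in triplicate plates.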

Row | Structure (SMILES) | Activity
1 | C[C@H]1O[C@@H](n2cc(F)c(NC(=O)Oc3ccc([N+](=O)[O-])cc3)nc2=O)[C@H](O)[C@@H]1O | Non-toxic

tested on: Salmonella typhimurium; assay: Mutagenic activity in Salmonella typhimurium TA100 at 0.312 to 5 mg/plate measured after incubation of upside down for 48 hrs in absence of liver S9 mixture; assay type: toxicity, organism-based; conditions: salmonella enterica subsp. enterica serovar typhimurium; in short: as §1

Row | Structure (SMILES) | Activity
2 | C[C@H]1O[C@@H](n2cc(F)c(NC(=O)Oc3ccc([N+](=O)[O-])cc3)nc2=O)[C@H](O)[C@@H]1O | Non-toxic

tested on: Salmonella typhimurium; assay: Mutagenic activity in Salmonella typhimurium TA1535 at 0.312 to 5 mg/plate preincubated for 20 mins before addition in absence of liver S9 mixture; assay type: toxicity, organism-based; conditions: salmonella enterica subsp. enterica serovar typhimurium
In short: (§2)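 Pre-incubation trial (Trial II) with histidine-dependent auxotrophs. Test solution is pre-incubated with bacterial suspension and S9 mix (10% v/v) or substitution buffer before plating on selective agar. Revertant colonies are counted against the concurrent vehicle control. Triplicate plates per dose and per control (negative, vehicle, positive reference mutagens).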

Row | Structure (SMILES) | Activity
3 | C[C@H]1O[C@@H](n2cc(F)c(NC(=O)Oc3ccc([N+](=O)[O-])cc3)nc2=O)[C@H](O)[C@@H]1O | Non-toxic

tested on: MCF7; assay: Cytotoxicity against human MCF7 cells after 3 days MTT assay; assay type: functional, cell-based; conditions: MCF7, 72 h
In short: (§3)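 Cells held as monolayers in DMEM with 10% supplement. Seeded in 96-well plates on day 0 at densities set by doubling time: 1 × 10⁴/mL for HeLa and NCI-69, 2 × 10⁴/mL for MCF-7, 3 × 10⁴/mL for PZ-HPV-7. Five dilutions (10⁻⁸–5 × 10⁻⁶ mol/l), freshly prepared, added for 72 h. Growth read by MTT (succinate dehydrogenase activity); IC50 derived.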

Row | Structure (SMILES) | IC50
4 | C[C@H]1O[C@@H](n2cc(F)c(NC(=O)Oc3ccc([N+](=O)[O-])cc3)nc2=O)[C@H](O)[C@@H]1O | 180 µg/mL (≈ 439 µM)

tested on: Salmonella typhimurium; assay: Mutagenic activity in Salmonella typhimurium TA1537 at 0.312 to 5 mg/plate measured after incubation of upside down for 48 hrs in absence of liver S9 mixture; assay type: toxicity, organism-based; conditions: salmonella enterica subsp. enterica serovar typhimurium; in short: as §1

Row | Structure (SMILES) | Activity
5 | C[C@H]1O[C@@H](n2cc(F)c(NC(=O)Oc3ccc([N+](=O)[O-])cc3)nc2=O)[C@H](O)[C@@H]1O | Non-toxic

tested on: Salmonella typhimurium; assay: Mutagenic activity in Salmonella typhimurium TA98 at 0.312 to 5 mg/plate preincubated for 20 mins before addition in absence of liver S9 mixture; assay type: toxicity, organism-based; conditions: salmonella enterica subsp. enterica serovar typhimurium; in short: as §2

Row | Structure (SMILES) | Activity
6 | C[C@H]1O[C@@H](n2cc(F)c(NC(=O)Oc3ccc([N+](=O)[O-])cc3)nc2=O)[C@H](O)[C@@H]1O | Non-toxic

tested on: Salmonella typhimurium; assay: Mutagenic activity in Salmonella typhimurium TA102 at 0.312 to 5 mg/plate measured after incubation of upside down for 48 hrs in absence of liver S9 mixture; assay type: toxicity, organism-based; conditions: salmonella enterica subsp. enterica serovar typhimurium; in short: as §1

Row | Structure (SMILES) | Activity
7 | C[C@H]1O[C@@H](n2cc(F)c(NC(=O)Oc3ccc([N+](=O)[O-])cc3)nc2=O)[C@H](O)[C@@H]1O | Non-toxic

tested on: Salmonella typhimurium; assay: Mutagenic activity in Salmonella typhimurium TA100 at 0.312 to 5 mg/plate preincubated for 20 mins before addition in absence of liver S9 mixture; assay type: toxicity, organism-based; conditions: salmonella enterica subsp. enterica serovar typhimurium; in short: as §2

Row | Structure (SMILES) | Activity
8 | C[C@H]1O[C@@H](n2cc(F)c(NC(=O)Oc3ccc([N+](=O)[O-])cc3)nc2=O)[C@H](O)[C@@H]1O | Non-toxic

tested on: Salmonella typhimurium; assay: Mutagenic activity in Salmonella typhimurium TA1537 at 0.312 to 5 mg/plate measured after incubation of upside down for 48 hrs in presence of liver S9 mixture; assay type: toxicity, organism-based; conditions: salmonella enterica subsp. enterica serovar typhimurium, s9, 48 h; in short: as §1

Row | Structure (SMILES) | Activity
9 | C[C@H]1O[C@@H](n2cc(F)c(NC(=O)Oc3ccc([N+](=O)[O-])cc3)nc2=O)[C@H](O)[C@@H]1O | Non-toxic

tested on: Salmonella typhimurium; assay: Mutagenic activity in Salmonella typhimurium TA1535 at 0.312 to 5 mg/plate preincubated for 20 mins before addition in presence of liver S9 mixture; assay type: toxicity, organism-based; conditions: salmonella enterica subsp. enterica serovar typhimurium; in short: as §2

Row | Structure (SMILES) | Activity
10 | C[C@H]1O[C@@H](n2cc(F)c(NC(=O)Oc3ccc([N+](=O)[O-])cc3)nc2=O)[C@H](O)[C@@H]1O | Non-toxic

tested on: Salmonella typhimurium; assay: Mutagenic activity in Salmonella typhimurium TA1537 at 0.312 to 5 mg/plate preincubated for 20 mins before addition in presence of liver S9 mixture; assay type: toxicity, organism-based; conditions: salmonella enterica subsp. enterica serovar typhimurium; in short: as §2

Row | Structure (SMILES) | Activity
11 | C[C@H]1O[C@@H](n2cc(F)c(NC(=O)Oc3ccc([N+](=O)[O-])cc3)nc2=O)[C@H](O)[C@@H]1O | Non-toxic

tested on: Salmonella typhimurium; assay: Mutagenic activity in Salmonella typhimurium TA98 at 0.312 to 5 mg/plate measured after incubation of upside down for 48 hrs in absence of liver S9 mixture; assay type: toxicity, organism-based; conditions: salmonella enterica subsp. enterica serovar typhimurium; in short: as §1

Row | Structure (SMILES) | Activity
12 | C[C@H]1O[C@@H](n2cc(F)c(NC(=O)Oc3ccc([N+](=O)[O-])cc3)nc2=O)[C@H](O)[C@@H]1O | Non-toxic

tested on: not listed separately; assay: Cytotoxicity against human PZ-HPV-7 cells after 3 days MTT assay; assay type: functional, cell-based; conditions: 72 h; in short: as §3

Row | Structure (SMILES) | IC50
13 | C[C@H]1O[C@@H](n2cc(F)c(NC(=O)Oc3ccc([N+](=O)[O-])cc3)nc2=O)[C@H](O)[C@@H]1O | 90 µg/mL (≈ 219 µM)

tested on: Salmonella typhimurium; assay: Mutagenic activity in Salmonella typhimurium TA1537 at 0.312 to 5 mg/plate preincubated for 20 mins before addition in absence of liver S9 mixture; assay type: toxicity, organism-based; conditions: salmonella enterica subsp. enterica serovar typhimurium; in short: as §2

Row | Structure (SMILES) | Activity
14 | C[C@H]1O[C@@H](n2cc(F)c(NC(=O)Oc3ccc([N+](=O)[O-])cc3)nc2=O)[C@H](O)[C@@H]1O | Non-toxic

tested on: Salmonella typhimurium; assay: Mutagenic activity in Salmonella typhimurium TA102 at 0.312 to 5 mg/plate preincubated for 20 mins before addition in presence of liver S9 mixture; assay type: toxicity, organism-based; conditions: salmonella enterica subsp. enterica serovar typhimurium; in short: as §2

Row | Structure (SMILES) | Activity
15 | C[C@H]1O[C@@H](n2cc(F)c(NC(=O)Oc3ccc([N+](=O)[O-])cc3)nc2=O)[C@H](O)[C@@H]1O | Non-toxic

tested on: Salmonella typhimurium; assay: Mutagenic activity in Salmonella typhimurium TA102 at 0.312 to 5 mg/plate preincubated for 20 mins before addition in absence of liver S9 mixture; assay type: toxicity, organism-based; conditions: salmonella enterica subsp. enterica serovar typhimurium; in short: as §2

Row | Structure (SMILES) | Activity
16 | C[C@H]1O[C@@H](n2cc(F)c(NC(=O)Oc3ccc([N+](=O)[O-])cc3)nc2=O)[C@H](O)[C@@H]1O | Non-toxic

tested on: HeLa; assay: Cytotoxicity against human HeLa cells after 3 days MTT assay; assay type: functional, cell-based; conditions: 72 h; in short: as §3

Row | Structure (SMILES) | IC50
17 | C[C@H]1O[C@@H](n2cc(F)c(NC(=O)Oc3ccc([N+](=O)[O-])cc3)nc2=O)[C@H](O)[C@@H]1O | 0.01 µg/mL (≈ 0.0244 µM)

tested on: Salmonella typhimurium; assay: Mutagenic activity in Salmonella typhimurium TA1535 at 0.312 to 5 mg/plate measured after incubation of upside down for 48 hrs in presence of liver S9 mixture; assay type: toxicity, organism-based; conditions: salmonella enterica subsp. enterica serovar typhimurium, s9, 48 h; in short: as §1

Row | Structure (SMILES) | Activity
18 | C[C@H]1O[C@@H](n2cc(F)c(NC(=O)Oc3ccc([N+](=O)[O-])cc3)nc2=O)[C@H](O)[C@@H]1O | Non-toxic

tested on: Salmonella typhimurium; assay: Mutagenic activity in Salmonella typhimurium TA98 at 0.312 to 5 mg/plate measured after incubation of upside down for 48 hrs in presence of liver S9 mixture; assay type: toxicity, organism-based; conditions: salmonella enterica subsp. enterica serovar typhimurium, s9, 48 h; in short: as §1

Row | Structure (SMILES) | Activity
19 | C[C@H]1O[C@@H](n2cc(F)c(NC(=O)Oc3ccc([N+](=O)[O-])cc3)nc2=O)[C@H](O)[C@@H]1O | Non-toxic

tested on: Salmonella typhimurium; assay: Mutagenic activity in Salmonella typhimurium TA98 at 0.312 to 5 mg/plate preincubated for 20 mins before addition in presence of liver S9 mixture; assay type: toxicity, organism-based; conditions: salmonella enterica subsp. enterica serovar typhimurium; in short: as §2

Row | Structure (SMILES) | Activity
20 | C[C@H]1O[C@@H](n2cc(F)c(NC(=O)Oc3ccc([N+](=O)[O-])cc3)nc2=O)[C@H](O)[C@@H]1O | Non-toxic

tested on: Salmonella typhimurium; assay: Mutagenic activity in Salmonella typhimurium TA100 at 0.312 to 5 mg/plate preincubated for 20 mins before addition in presence of liver S9 mixture; assay type: toxicity, organism-based; conditions: salmonella enterica subsp. enterica serovar typhimurium; in short: as §2

Row | Structure (SMILES) | Activity
21 | C[C@H]1O[C@@H](n2cc(F)c(NC(=O)Oc3ccc([N+](=O)[O-])cc3)nc2=O)[C@H](O)[C@@H]1O | Non-toxic

tested on: Salmonella typhimurium; assay: Mutagenic activity in Salmonella typhimurium TA100 at 0.312 to 5 mg/plate measured after incubation of upside down for 48 hrs in presence of liver S9 mixture; assay type: toxicity, organism-based; conditions: salmonella enterica subsp. enterica serovar typhimurium, s9, 48 h; in short: as §1

Row | Structure (SMILES) | Activity
22 | C[C@H]1O[C@@H](n2cc(F)c(NC(=O)Oc3ccc([N+](=O)[O-])cc3)nc2=O)[C@H](O)[C@@H]1O | Non-toxic

tested on: NCI-H69; assay: Cytotoxicity against human NCI-H69 cells after 3 days MTT assay; assay type: functional, cell-based; conditions: NCI-H69, 72 h; in short: as §3

Row | Structure (SMILES) | IC50
23 | C[C@H]1O[C@@H](n2cc(F)c(NC(=O)Oc3ccc([N+](=O)[O-])cc3)nc2=O)[C@H](O)[C@@H]1O | 100 µg/mL (≈ 244 µM)

tested on: Salmonella typhimurium; assay: Mutagenic activity in Salmonella typhimurium TA1535 at 0.312 to 5 mg/plate measured after incubation of upside down for 48 hrs in absence of liver S9 mixture; assay type: toxicity, organism-based; conditions: salmonella enterica subsp. enterica serovar typhimurium; in short: as §1

Row | Structure (SMILES) | Activity
24 | C[C@H]1O[C@@H](n2cc(F)c(NC(=O)Oc3ccc([N+](=O)[O-])cc3)nc2=O)[C@H](O)[C@@H]1O | Non-toxic
